# ChEMBL document CHEMBL4834474, “Terphenyl-Based Small-Molecule Inhibitors of Programmed Cell Death-1/Programmed Death-Ligand 1 Protein-Protein Interaction” (J Med Chem, 2021)
# The source made the active and inactive calls. No cut-off for these calls is given here.
# Experiments:
# [1] = biological target: Programmed cell death 1 ligand 1 (Homo sapiens) (UniProt Q9NZQ7); assay: Binding affinity to human PD-L1 assessed as induction of protein dimerization by 1H NMR method
# [2] = biological target: T1, Programmed cell death protein 1/Programmed cell death 1 ligand 1 (Homo sapiens) (UniProt Q15116+Q9NZQ7); assay: Inhibition of PD-1/PD-L1 interaction in human Jurkat cells cocultured with CHO cells expressing PD-Ll/TCRAct assessed as activation of effector Jurkat cells at 0.01 to 100 uM incubated for 6 hrs by luciferase reporter gene based immune checkpoint blockade cell-based assay; conditions: dose 0.01-100 µM
# Procedure, shortened: (§1)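 CHO/TCRAct/PD-L1, CHO/TCRAct or CHO-K1 cells seeded at 10,000/well. Next day overlaid with Jurkat-ECs (20,000/well) plus compound dilutions, DMSO held at 0.1%. Incubated 6 h at 37 °C, 5% CO2; luciferase reagent added for 20 min at room temperature; luminescence read. Fold induction over DMSO-treated cells; mean ± SD, 3–5 experiments; EC50 by Hill fit.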
# Jurkat = assay: Cytotoxicity against human Jurkat effector cells at 10 uM after 48 hrs; assay type: cell-based
# Procedure, shortened: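 Jurkat-ECs (PD-1, NFAT-RE luciferase) exposed to increasing compound concentrations, DMSO constant at 0.1%. After 48 h, tetrazolium redox dye added for a further 2 h at 37 °C, 5% CO2. Absorbance at 590 nm, 750 nm reference. Survival relative to DMSO controls; mean ± SD of three independent experiments; EC50 from dose–response curve.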
# [3] = biological target: T1, Programmed cell death protein 1/Programmed cell death 1 ligand 1 (Homo sapiens); assay: Inhibition of PD-1/PD-L1 interaction in human Jurkat cells cocultured with CHO cells expressing TCRAct assessed as activation of effector Jurkat cells incubated for 6 hrs by luciferase reporter gene based immune checkpoint blockade cell-based assay; procedure, shortened: as §1
# [4] = biological target: T1, Programmed cell death protein 1/Programmed cell death 1 ligand 1 (Homo sapiens); assay: Inhibition of PD-1/PD-L1 interaction in human PBMCs cocultured with CHO cells expressing PD-L1/TCRAct assessed as increase in TNFalpha expression at 0.1 to 2.5 uM incubated for 48 hrs by TCA; assay type: cell-based; conditions: PBMC, dose 0.1-2.5 µM
# Procedure, shortened: (§2)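 Culture supernatants taken from 48 h cocultures of PBMCs with CHO/TCRAct/PD-L1 cells (compound 0.1, 0.5, 2.5 μM). IL-2, IL-6, IL-10, IFN-γ, TNFα quantified by cytometric bead array against standard curves. Per donor, normalized to untreated PBMC plus CHO/TCRAct coculture. Mean ± SEM of four donors; one-way ANOVA, Fisher post hoc.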
# [5] = biological target: T1, Programmed cell death protein 1/Programmed cell death 1 ligand 1 (Homo sapiens); assay: Inhibition of PD-1/PD-L1 interaction in human PBMCs cocultured with CHO cells expressing PD-L1/TCRAct assessed as increase in IL-6 expression at 0.1 to 2.5 uM incubated for 48 hrs by TCA; assay type: cell-based; conditions: PBMC, dose 0.1-2.5 µM; procedure, shortened: as §2
# [6] = biological target: T1, Programmed cell death protein 1/Programmed cell death 1 ligand 1 (Homo sapiens); assay: Inhibition of PD-1/PD-L1 interaction in human PBMCs cocultured with CHO cells expressing PD-L1/TCRAct assessed as increase in PD-1 receptor expression on CD4+ T cells at 0.1 to 2.5 uM incubated for 48 hrs by flow cytometry; assay type: cell-based; conditions: PBMC, dose 0.1-2.5 µM
# Procedure, shortened: (§3)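 PBMCs isolated by density gradient from healthy donor blood (citrate dextrose anticoagulant). 3 × 10^5 cells added to preseeded CHO/TCRAct/PD-L1 cells with compound at 0.1, 0.5 or 2.5 μM, 0.1% DMSO as control. Cocultured 48 h at 37 °C, 5% CO2. Detached cells stained 20 min at RT for CD4, CD8, CD69, CD25, HLA-DR, PD-1; flow cytometry. Four donors; one-way ANOVA with Fisher post hoc.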
# [7] = biological target: T1, Programmed cell death protein 1/Programmed cell death 1 ligand 1 (Homo sapiens); assay: Inhibition of PD-1/PD-L1 interaction in human PBMCs cocultured with CHO cells expressing PD-L1/TCRAct assessed as increase in PD-1 receptor expression on CD8+ T cells at 0.1 to 2.5 uM incubated for 48 hrs by flow cytometry; assay type: cell-based; conditions: PBMC, dose 0.1-2.5 µM; procedure, shortened: as §3
# [8] = biological target: T1, Programmed cell death protein 1/Programmed cell death 1 ligand 1 (Homo sapiens); assay: Inhibition of PD-1/PD-L1 interaction in human PBMCs cocultured with CHO cells expressing PD-L1/TCRAct assessed as increase in CD25 expression on CD4+ T cells at 0.1 to 2.5 uM incubated for 48 hrs by flow cytometry; assay type: cell-based; conditions: PBMC, dose 0.1-2.5 µM; procedure, shortened: as §3
# [9] = biological target: T1, Programmed cell death protein 1/Programmed cell death 1 ligand 1 (Homo sapiens); assay: Inhibition of PD-1/PD-L1 interaction in human PBMCs cocultured with CHO cells expressing PD-L1/TCRAct assessed as increase in CD25 expression on CD8+ T cells at 0.1 to 2.5 uM incubated for 48 hrs by flow cytometry; assay type: cell-based; conditions: PBMC, dose 0.1-2.5 µM; procedure, shortened: as §3
# [10] = biological target: T1, Programmed cell death protein 1/Programmed cell death 1 ligand 1 (Homo sapiens); assay: Inhibition of PD-1/PD-L1 interaction in human PBMCs cocultured with CHO cells expressing PD-L1/TCRAct assessed as increase in HLA-DR expression on CD4+ T cells at 0.1 to 2.5 uM incubated for 48 hrs by flow cytometry; assay type: cell-based; conditions: PBMC, dose 0.1-2.5 µM; procedure, shortened: as §3
# [11] = biological target: T1, Programmed cell death protein 1/Programmed cell death 1 ligand 1 (Homo sapiens); assay: Inhibition of PD-1/PD-L1 interaction in human PBMCs cocultured with in CHO cells expressing PD-L1/TCRAct assessed as increase in HLA-DR expression on CD8+ T cells at 0.1 to 2.5 uM incubated for 48 hrs by flow cytometry; assay type: cell-based; conditions: PBMC, dose 0.1-2.5 µM; procedure, shortened: as §3
# [12] = biological target: T1, Programmed cell death protein 1/Programmed cell death 1 ligand 1 (Homo sapiens); assay: Inhibition of PD-1/PD-L1 interaction in human PBMCs cocultured with CHO cells expressing PD-L1/TCRAct assessed as increase in INFgamma expression at 0.1 to 2.5 uM incubated for 48 hrs by TCA; assay type: cell-based; conditions: PBMC, dose 0.1-2.5 µM; procedure, shortened: as §2
# [13] = biological target: T1, Programmed cell death protein 1/Programmed cell death 1 ligand 1 (Homo sapiens); assay: Inhibition of PD-1/PD-L1 interaction in human PBMCs cocultured with CHO cells expressing PD-L1/TCRAct assessed as increase in IL-10 expression at 0.1 to 2.5 uM incubated for 48 hrs by TCA; assay type: cell-based; conditions: PBMC, dose 0.1-2.5 µM; procedure, shortened: as §2
# [14] = biological target: T1, Programmed cell death protein 1/Programmed cell death 1 ligand 1 (Homo sapiens); assay: Inhibition of PD-1/PD-L1 interaction in human PBMCs cocultured with CHO cells expressing PD-L1/TCRAct assessed as increase in IL-2 expression at 0.1 to 2.5 uM incubated for 48 hrs by TCA; assay type: cell-based; conditions: PBMC, dose 0.1-2.5 µM; procedure, shortened: as §2
# [15] = biological target: Programmed cell death 1 ligand 1 (Mus musculus) (UniProt Q9EP73); assay: Binding affinity to mouse PD-L1 assessed as induction of protein dimerization by 1H NMR method
# Chain of Programmed cell death 1 ligand 1 (Mus musculus) (Q9EP73 whole entry): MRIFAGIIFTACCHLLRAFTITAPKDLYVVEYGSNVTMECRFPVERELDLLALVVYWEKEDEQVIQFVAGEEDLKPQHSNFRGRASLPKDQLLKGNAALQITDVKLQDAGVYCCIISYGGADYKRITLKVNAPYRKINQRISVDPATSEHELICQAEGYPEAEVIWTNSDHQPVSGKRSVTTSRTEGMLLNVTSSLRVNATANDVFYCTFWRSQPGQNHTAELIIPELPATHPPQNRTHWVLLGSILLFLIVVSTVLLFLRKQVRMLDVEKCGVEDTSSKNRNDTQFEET
# Chain of Programmed cell death 1 ligand 1 (Homo sapiens) (Q9NZQ7 whole entry): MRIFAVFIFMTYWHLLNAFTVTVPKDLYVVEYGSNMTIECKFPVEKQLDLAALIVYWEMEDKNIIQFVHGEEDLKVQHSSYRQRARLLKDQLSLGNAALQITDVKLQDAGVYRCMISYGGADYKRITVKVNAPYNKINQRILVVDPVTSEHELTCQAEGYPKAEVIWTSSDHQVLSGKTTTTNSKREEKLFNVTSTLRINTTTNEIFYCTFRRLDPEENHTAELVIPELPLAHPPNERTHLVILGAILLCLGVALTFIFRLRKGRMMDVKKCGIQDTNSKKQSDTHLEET
SMILES,Activity [1],inhibition [2],Activity (Jurkat),inhibition [3],further results
CC(=O)NCCNCc1ccc(-c2cccc(-c3ccc4c(c3)OCCO4)c2Cl)cc1OCC#N,Active,–,–,–,–
COc1cc(-c2cccc(-c3ccc4c(c3)OCCO4)c2Cl)ccc1CNC(CO)(CO)CO,Active,Active,Non-Toxic,inactive,inhibition [4]: Active; inhibition [5]: Active; inhibition [6]: Active; inhibition [7]: Active; inhibition [8]: Active; inhibition [9]: Active; inhibition [10]: Active; inhibition [11]: Active; inhibition [12]: Active; inhibition [13]: Active; inhibition [14]: Active; Activity [15]: inactive
COc1cc(-c2cccc(-c3ccc4c(c3)OCCO4)c2Cl)ccc1CNCCNC(=O)CN,–,Active,Non-Toxic,inactive,–
COc1cc(-c2cccc(-c3ccc4c(c3)OCCO4)c2Cl)ccc1CNCCNC(C)=O,Active,Active,Non-Toxic,inactive,–
COc1cc(-c2cccc(-c3ccc4c(c3)OCCO4)c2Cl)ccc1CNC(CO)CO,–,Active,Non-Toxic,inactive,–
COc1cc(-c2cccc(-c3ccc4c(c3)OCCO4)c2Cl)ccc1CNCCNS(C)(=O)=O,–,Active,Non-Toxic,inactive,–
COc1cc(-c2cccc(-c3ccc4c(c3)OCCO4)c2Cl)ccc1CNCCNC(N)=O,–,Active,Non-Toxic,inactive,inhibition [6]: Active; inhibition [7]: Active; inhibition [8]: inactive; inhibition [9]: inactive; inhibition [10]: inactive; inhibition [11]: inactive
